Test results reported in publication PMC8927994 (iScience, 2022).
Read-outs that look alike come from different tables or passages of the source.

Key:
SHP2 protein [1] = conditions: esophageal cancer KYSE520 cells; ref Wang et al., 2021; cited from earlier work
SHP2 protein [2] = conditions: acute myeloid leukemia MV4;11 cells; ref Wang et al., 2021; cited from earlier work
SHP1 = SHP1 (Homo sapiens, UniProt P29350); test: SHP1 enzyme activity assay; assay type: biochemical; conditions: read-out: IC50 SHP1, DiFMUP substrate
Sequence of SHP1 (P29350 whole entry): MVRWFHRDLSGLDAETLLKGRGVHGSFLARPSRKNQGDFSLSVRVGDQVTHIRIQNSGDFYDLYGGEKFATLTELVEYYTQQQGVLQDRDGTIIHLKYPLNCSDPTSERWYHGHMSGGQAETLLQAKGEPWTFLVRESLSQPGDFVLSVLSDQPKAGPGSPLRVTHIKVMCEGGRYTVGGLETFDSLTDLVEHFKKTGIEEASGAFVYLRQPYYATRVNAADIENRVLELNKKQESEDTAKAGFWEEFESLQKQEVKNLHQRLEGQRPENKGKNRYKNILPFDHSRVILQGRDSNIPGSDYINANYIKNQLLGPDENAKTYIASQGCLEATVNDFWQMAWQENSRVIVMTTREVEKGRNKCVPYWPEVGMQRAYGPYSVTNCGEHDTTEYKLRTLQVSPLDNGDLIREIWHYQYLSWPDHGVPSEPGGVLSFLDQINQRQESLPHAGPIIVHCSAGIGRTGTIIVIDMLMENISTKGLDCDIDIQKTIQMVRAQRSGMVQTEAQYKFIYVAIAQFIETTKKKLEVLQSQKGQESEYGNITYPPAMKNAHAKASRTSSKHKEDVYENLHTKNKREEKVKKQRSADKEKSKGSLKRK
Outline: (§1)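 In-house expressed recombinant enzyme, purified by gel filtration, at the same conditions as the SHP2 assay but without IRS1 activating peptide. Test compound at 0.001–100 μM is preincubated with enzyme for 30–60 min at 25°C. DiFMUP is then added for 30 min at 25°C, and the reaction is quenched with bpV(Phen). Fluorescence is read at ex 340/em 450 nm, and IC50 comes from the dose-response curve.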

PTP1B = biological target: T1, PTP1B (Homo sapiens, UniProt P18031); test: PTP1B enzyme activity assay; assay type: biochemical; conditions: read-out: IC50 PTP1B, DiFMUP substrate
T1 sequence (P18031 1-435): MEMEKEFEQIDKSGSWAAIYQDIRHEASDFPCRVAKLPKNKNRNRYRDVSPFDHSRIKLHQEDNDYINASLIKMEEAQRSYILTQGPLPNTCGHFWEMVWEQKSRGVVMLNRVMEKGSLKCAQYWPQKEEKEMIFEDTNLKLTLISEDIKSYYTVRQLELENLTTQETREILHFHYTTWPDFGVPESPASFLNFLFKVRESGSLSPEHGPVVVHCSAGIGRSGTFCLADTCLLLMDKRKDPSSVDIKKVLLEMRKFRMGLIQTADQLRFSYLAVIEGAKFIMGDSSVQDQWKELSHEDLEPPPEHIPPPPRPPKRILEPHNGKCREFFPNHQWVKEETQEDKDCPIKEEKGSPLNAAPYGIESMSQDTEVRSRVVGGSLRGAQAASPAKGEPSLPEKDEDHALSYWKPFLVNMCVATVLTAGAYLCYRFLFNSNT
Outline: as §1

[3] = system: mouse peritoneal macrophages (PMs); test: Imiquimod-induced inflammation in peritoneal macrophages; assay type: cell-based
[4] = system: bone marrow-derived macrophages (BMDMs); test: Imiquimod-induced inflammation in bone marrow-derived macrophages; assay type: cell-based, mouse
[5] = system: imiquimod-induced psoriasis model mice; test: IMQ-induced psoriasis-like mouse model; assay type: in vivo
[6] = 10 μM pretreated 3 h, 5 μM IMQ 1 h

Row | IC50 (SHP1) | IC50 (PTP1B) | Compound | reduction of SHP2 protein levels (SHP2 protein [1]) | reduction of SHP2 protein levels (SHP2 protein [2]) | phosphorylation levels of p-IKKα/β and p-p65 (western blot) [3, 6] | gene expression levels of inflammatory factors Il23a, Il22, Il6, Tnfα, Il1b, Ptgs2 (qPCR) ([3]; pretreated 3 h, 5 μM IMQ 6 h) | phosphorylation levels of p-IKKα/β and p-p65 (western blot) [4, 6] | gene expression levels of inflammatory factors Il23a, Il22, Il6, Tnfα, Il1b, Ptgs2 (qPCR) ([4]; pretreated 3 h, 5 μM IMQ 6 h) | infiltration of inflammatory cells (HE staining of skin sections) [5] | proliferation of epidermal cells (HE staining of skin sections) [5]
1 |  |  | Cc1ncsc1-c1ccc([C@H](C)NC(=O)[C@@H]2C[C@@H](O)CN2C(=O)[C@@H](NC(=O)CCCCCCCCN2CCN(C(=O)CCC(=O)Nc3cccc(Sc4ncc(N5CCC(C)(N)CC5)nc4N)c3Cl)CC2)C(C)(C)C)cc1 [SHP2-D26] | > 95% | > 95% |  |  |  |  |  | 
2 | > 100 µM | > 100 µM | CC1(N)CCN(c2cnc(-c3cccc(Cl)c3Cl)c(N)n2)CC1 [SHP099] |  |  | inhibited the phosphorylation levels | significantly alleviated | inhibited the phosphorylation levels | significantly alleviated | significantly reduced | effectively inhibit
